Tn7 DDE FP – inhibitors of Tn7 peptide binding to fibrin DD(E), primary screen, biochemical, fluorescence polarization, human fibrin, Tn7 probe; AID 720508, 2013; Fibrinogen beta chain (Homo sapiens), P02675; inhibition, % at 8.3 µM; FP displacement of FITC-Tn7 peptide from fibrin DD(E); 0% = median of compound wells per plate; 370,000 tested, 0.13% active;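 active = inhibition above the mean of compounds falling within the control limits plus 3 SD of them, cut at about 14% in these data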;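 note: 0% = plate median of compound wells and 100% = 10 µM Aha-Tn7 peptide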
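Test system – human fibrin DD(E) · Times – 10 min preincubation, 3 h with tracer, room temperature · Detection – fluorescence polarization of the labelled Tn7 tracer · Measure – percent inhibition normalized to high-control wells · Benchmarks – high control wells with 10 µM unlabelled Aha-Tn7 peptide (full inhibition) · Repeats – singlicate testing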
DDE Tn6 FP inh – inhibitors of Tn6 peptide binding to fibrin DD(E), primary screen, biochemical, fluorescence polarization, human fibrin, Tn6 probe. Fibrin DD(E) TRITC-Tn6 fluorescence polarization displacement. inhibition, % at 8.3 µM. 370,000 tested, 0.21% active;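 active = inhibition above a per-campaign cutoff: mean of compounds within control limits plus 3 SD, cut at about 15% in these data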;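 note: 0% = median of all compound wells on the plate and 100% = blocking peptide control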
TCR CD3 inh – inhibitors of human TCR-CD3 interaction, primary screen, biochemical, fluorescence, TAMRA-labeled TCR probe | 360,000 tested, 0.37% active | AID 651800, 2012 | T-cell receptor (TCR) | inhibition, % at 9.4 µM; in the data active = inhibition above about 19%;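 note: recombinant mutant TCR 2C K166C tagged with TAMRA read by polarization; 0% = receptor in buffer alone and 100% = receptor with positive control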
HTRA1 inh – HTRA1 serine protease inhibitors, primary screen, biochemical, fluorescence polarization, HTS; recombinant HTRA1, FP-rhodamine activity-based probe; inhibition, % at 5.96 µM; Q92743; 340,000 tested, 0.5% active; in the data active = inhibition above about 36%;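 note: 0% = enzyme with DMSO and 100% = wells lacking enzyme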
Target sequence (Q92743 whole entry, looked up): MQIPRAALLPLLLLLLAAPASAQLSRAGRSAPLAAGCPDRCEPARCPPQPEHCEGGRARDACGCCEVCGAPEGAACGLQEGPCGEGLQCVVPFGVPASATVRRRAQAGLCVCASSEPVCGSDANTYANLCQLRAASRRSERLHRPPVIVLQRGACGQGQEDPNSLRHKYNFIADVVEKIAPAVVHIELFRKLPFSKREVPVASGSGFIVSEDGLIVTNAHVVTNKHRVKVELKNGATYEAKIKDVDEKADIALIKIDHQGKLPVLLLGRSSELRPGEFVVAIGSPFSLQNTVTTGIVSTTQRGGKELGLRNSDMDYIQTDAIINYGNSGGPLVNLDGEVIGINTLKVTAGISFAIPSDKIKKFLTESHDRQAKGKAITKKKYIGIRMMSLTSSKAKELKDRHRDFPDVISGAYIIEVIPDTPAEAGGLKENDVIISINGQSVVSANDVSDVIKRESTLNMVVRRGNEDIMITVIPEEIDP
mABHD4 FP – ABHD4 inhibitors, primary screen, biochemical, fluorescence polarization, mouse | (Lyso)-N-acylphosphatidylethanolamine lipase (Mus musculus), Q8VD66 | 370,000 tested, 0.54% active | purified mABHD4, FP-Rh probe fluorescence polarization | inhibition, % at 8.92 µM | AID 720543, 2013;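 active = inhibition exceeding the mean over every tested compound plus 3 SD, cut at about 30% in these data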;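 note: 0% = plate median of compound wells and 100% = S159A mutant with DMSO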
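Assay system: wild-type mouse ABHD4 protein; compound: single nominal dose of 8.92 µM, 0.89% DMSO final; schedule: 45 min + 60 min at 25 °C; measured by: FP readout, ex 525 nm / em 598 nm; evaluation: % inhibition of FP-Rh probe binding versus controls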
mABHD4 conf – ABHD4 inhibitors, retest, confirmation, biochemical, fluorescence polarization, mouse. AID 720658, 2013. purified mABHD4, FP-Rh probe fluorescence polarization. inhibition, % at 8.92 µM. shares compounds with mABHD4 FP. 1,800 tested, 55% active;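 active = mean inhibition across replicates above the hit cutoff set in the primary screen, cut at about 30% in these data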;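 note: 0% = wild-type ABHD4 with DMSO and 100% = catalytically dead S159A mutant with DMSO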
* hit, by the source's call; ! = not active in a repeat. An excerpt weighted towards active compounds, which were near 1.3% of everything screened.

Results for Cc1cc(C)c(NC(=O)CS(=O)CC(=O)Nc2ccc(F)cc2F)c(C)c1 (stereo unspecified) ?
Tn7 DDE FP: -4; DDE Tn6 FP inh: 6; TCR CD3 inh: 4; HTRA1 inh: 1; mABHD4 FP: 5

What do the screens show for `Cc1ccn2c(NCc3ccccc3)c(-c3cccc(SC4CCCCC4)c3)nc2c1`?
Tn7 DDE FP: 1; DDE Tn6 FP inh: -2; TCR CD3 inh: 0; HTRA1 inh: 4; mABHD4 FP: 30*; mABHD4 conf: 31*!

How did COc1cccc(CC(=O)Nc2nc(C)cs2)c1 do in these assays?
Tn7 DDE FP: -5; DDE Tn6 FP inh: -3; TCR CD3 inh: 2; HTRA1 inh: -1; mABHD4 FP: 0

Results for COc1ccc(CCN2C(=O)c3ccccc3C2c2nnnn2C(C)C)cc1OC (stereo unspecified) ?
Tn7 DDE FP: 9; DDE Tn6 FP inh: -6; TCR CD3 inh: 3; mABHD4 FP: 1

What do the screens show for `CCCOC(=O)c1ccc(NC(=O)c2c(Cl)ccc(Cl)c2OC)cc1`?
Tn7 DDE FP: 2; DDE Tn6 FP inh: -8; TCR CD3 inh: -7; HTRA1 inh: -54; mABHD4 FP: -28

Results for COc1cccc(NC(=S)Nc2ccc(O)cc2)c1 ?
Tn7 DDE FP: -2; DDE Tn6 FP inh: 7; TCR CD3 inh: 6; HTRA1 inh: 26; mABHD4 FP: 34*; mABHD4 conf: 20

Results for Cc1ccc([C@H]2C(C(=O)O)=CC[C@@H](c3ccc(Cl)cc3)N2S(=O)(=O)c2ccc(C)cc2)cc1 ?
Tn7 DDE FP: 0; DDE Tn6 FP inh: 4; TCR CD3 inh: -7; HTRA1 inh: -41; mABHD4 FP: 1

What do the screens show for `O=[N+]([O-])c1ccc(NN=Cc2ccc(O)cc2O)nc1`?
Tn7 DDE FP: 8; DDE Tn6 FP inh: 5; TCR CD3 inh: 1; HTRA1 inh: 20; mABHD4 FP: 30*; mABHD4 conf: 30*

How did Cn1nc(-c2ccc(C(=O)N3CCN(Cc4ccccc4)CC3)cc2)c2ccccc2c1=O do in these assays?
Tn7 DDE FP: -4; DDE Tn6 FP inh: -8; TCR CD3 inh: 1; HTRA1 inh: -17; mABHD4 FP: -5

Results for O=C(CSc1ccc(-c2ccco2)nn1)c1cccc([N+](=O)[O-])c1 ?
Tn7 DDE FP: -8; DDE Tn6 FP inh: 1; TCR CD3 inh: 16; HTRA1 inh: 18; mABHD4 FP: 31*; mABHD4 conf: 0

How did Cc1cccc(C)c1OC(=O)CN1C(=O)c2ccccc2C1=O do in these assays?
Tn7 DDE FP: -8; DDE Tn6 FP inh: 4; TCR CD3 inh: -3; HTRA1 inh: -3; mABHD4 FP: -3

What do the screens show for `O=C(NCCc1ccccc1)c1ccc2c(=O)[nH]c3c(C(=O)NCC4CCCO4)sc(=S)n3c2c1` (stereo unspecified)?
Tn7 DDE FP: -2; DDE Tn6 FP inh: -22; TCR CD3 inh: 7; HTRA1 inh: 10; mABHD4 FP: 50*; mABHD4 conf: 36*

Results for CC(C)CC1C(=O)N(Cc2cn(Cc3ccco3)nn2)CCS(=O)(=O)N1Cc1ccc(-c2ccncc2)cc1 (stereo unspecified) ?
Tn7 DDE FP: 6; DDE Tn6 FP inh: 5; TCR CD3 inh: 2; HTRA1 inh: -17; mABHD4 FP: -2

How did O=C(N/N=C/c1cc2c(c([N+](=O)[O-])c1)OCO2)c1ccncc1 do in these assays?
Tn7 DDE FP: -5; DDE Tn6 FP inh: -9; TCR CD3 inh: 10; HTRA1 inh: 6; mABHD4 FP: 10

How did CCOC(=O)c1c(C)n(C)c2cc(Br)c(O)c(O)c12 do in these assays?
Tn7 DDE FP: 0; DDE Tn6 FP inh: -3; TCR CD3 inh: -4; HTRA1 inh: 9; mABHD4 FP: 30*; mABHD4 conf: 5

What do the screens show for `COc1ccc(CN2CCN(Cc3c[nH]c4ccccc34)CC2)c(OC)c1`?
Tn7 DDE FP: 1; DDE Tn6 FP inh: -1; TCR CD3 inh: -2; HTRA1 inh: 3; mABHD4 FP: 33*; mABHD4 conf: 7

Results for COC(=O)c1ccc(CC(=O)c2c(C)cc(O)cc2O)o1 ?
Tn7 DDE FP: -8; DDE Tn6 FP inh: 3; TCR CD3 inh: 10; HTRA1 inh: 6; mABHD4 FP: 38*; mABHD4 conf: 11

What do the screens show for `O=S(=O)(Nc1ccc(O)c2ncccc12)c1ccccc1F`?
Tn7 DDE FP: -1; DDE Tn6 FP inh: -1; TCR CD3 inh: 29*; mABHD4 FP: 39*; mABHD4 conf: 42*

How did CC(=O)NNC(=S)NC(=O)c1ccccc1 do in these assays?
Tn7 DDE FP: 5; DDE Tn6 FP inh: 3; TCR CD3 inh: 7; HTRA1 inh: 0; mABHD4 FP: 8

Results for CCN(CC)CCN1C(=O)C(=O)/C(=C(/O)c2c(C)[nH]c(C(=O)OC)c2C)C1c1cccs1 (stereo unspecified) ?
Tn7 DDE FP: -9; DDE Tn6 FP inh: -1; TCR CD3 inh: 9; HTRA1 inh: 2; mABHD4 FP: 34*; mABHD4 conf: -17

Results for O=C1OC(Nc2ncccn2)c2ccccc21 (stereo unspecified) ?
Tn7 DDE FP: -2; DDE Tn6 FP inh: 0; TCR CD3 inh: 6; HTRA1 inh: 2; mABHD4 FP: -3

How did CCC(CC)C(=O)N(CCc1ccc(OC)cc1)Cc1nc2ccccc2c(=O)[nH]1 do in these assays?
Tn7 DDE FP: 2; DDE Tn6 FP inh: 0; TCR CD3 inh: 1; HTRA1 inh: -12; mABHD4 FP: 6

What do the screens show for `CC(C)(C)CC(C)(C)c1ccc(OCCOCC[N+](C)(C)Cc2ccccc2)cc1`?
Tn7 DDE FP: 3; DDE Tn6 FP inh: 4; TCR CD3 inh: 3; HTRA1 inh: 16; mABHD4 FP: 36*; mABHD4 conf: 44*

How did Cc1ccc(C(=O)/C=C/c2ccc(-c3ccccc3[N+](=O)[O-])o2)cc1 do in these assays?
Tn7 DDE FP: 5; DDE Tn6 FP inh: 2; TCR CD3 inh: -8; HTRA1 inh: 13; mABHD4 FP: 36*; mABHD4 conf: -3

How did COC(=O)C1=C(O)/C(=C\c2ccc(CNS(=O)(=O)c3ccccc3)o2)N=C1C do in these assays?
Tn7 DDE FP: 6; DDE Tn6 FP inh: 5; TCR CD3 inh: 17; HTRA1 inh: 8; mABHD4 FP: 32*; mABHD4 conf: 15

What do the screens show for `COc1ccc(-c2nnc(SCC(=O)NNC(=O)Cc3ccccc3)n2C)cc1OC`?
Tn7 DDE FP: 5; DDE Tn6 FP inh: 6; TCR CD3 inh: 3; HTRA1 inh: 2; mABHD4 FP: 0

Screening results deposited in PubChem BioAssay by The Scripps Research Institute Molecular Screening Center.
